Experimental data: paper PMC5520537 (Antiviral research, 2017)
Read-outs that look alike come from different tables or passages of the source.

Key:
[1] = system: HBV genotype D; test: HBV replication inhibition assay in HepDES19 cells; type: cell-based, hepatitis B virus; settings: for HBV replication inhibition, qualitative screen: 20 μM, plus-polarity DNA; for EC50: read-out: HBV replication inhibition (EC50), 3 days, plus-polarity DNA strand, average ± SD
[2] = molecular target: T1, huRNaseH1 (Homo sapiens, UniProt O60930); test: Oligonucleotide-directed cleavage assay with purified huRNaseH1; type: biochemical; settings: 100, 60 and 20 μM
T1 sequence (O60930 1-286): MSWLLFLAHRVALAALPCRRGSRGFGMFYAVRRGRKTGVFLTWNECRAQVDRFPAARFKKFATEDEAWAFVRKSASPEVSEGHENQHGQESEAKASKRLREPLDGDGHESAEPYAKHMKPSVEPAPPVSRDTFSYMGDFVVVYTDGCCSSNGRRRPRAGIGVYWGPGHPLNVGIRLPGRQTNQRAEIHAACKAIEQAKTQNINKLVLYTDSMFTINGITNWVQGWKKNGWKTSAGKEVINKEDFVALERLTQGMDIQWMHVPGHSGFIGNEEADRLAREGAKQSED
How it was run: (§1)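 Enzymes were His-tagged and expressed in E. coli, then nickel-affinity purified. A 32P-labelled RNA annealed to a DNA oligonucleotide was incubated with RNaseH and test compound at 42°C for 90 min. Products were gel-resolved and autoradiographed. Inhibition was scored qualitatively as dose-dependent reduction in substrate degraded.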

[3] = molecular target: T2, HBV RNaseH (Hepatitis B virus genotype D subtype ayw, UniProt P03156); test: Oligonucleotide-directed RNA cleavage assay with purified HBV RNaseH; type: biochemical; settings: for Inhibition of HBV RNaseH, Oligonucleotide directed cleavage assay: qualitative, compounds at 100, 60 and 20 μM, 16 previously untested compounds
T2 sequence (P03156 671-832): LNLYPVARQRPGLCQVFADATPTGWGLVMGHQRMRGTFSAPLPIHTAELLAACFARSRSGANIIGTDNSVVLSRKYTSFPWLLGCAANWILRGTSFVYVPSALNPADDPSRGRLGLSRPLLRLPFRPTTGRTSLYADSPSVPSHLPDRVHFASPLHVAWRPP
How it was run: as §1

[4] = system: HepDES19 cells; settings: read-out: Toxicity in HepDES19, LDH (CC50); 72 hours; average ± SD
[5] = system: HepDES19 cells; settings: read-out: Toxicity in HepDES19, NR (CC50); 72 hours; average ± SD
[6] = molecular target: T2, HBV RNaseH; settings: qualitative; previously reported; ref Cai et al., 2014; cited from earlier work
[7] = system: HepDES19 cells; settings: read-out: Toxicity in HepDES19, MTS (CC50); 72 hours; average ± SD
[8] = molecular target: T2, HBV RNaseH; test: Molecular beacon fluorescence RNaseH cleavage assay; type: biochemical; settings: for Inhibition of HBV RNaseH, Molecular Beacon cleavage assay: qualitative, 0 to 500 μM compound, 2.1 μg HBV RNaseH; for Inhibition in the molecular beacon assay: 2.1 μg purified HBV RNaseH, 0 to 500 μM
[9] = molecular target: HBV polymerase (Hepatitis B virus genotype D subtype ayw, UniProt P03156); test: Endogenous polymerase reaction; type: biochemical; settings: inhibitors at 4X EC50; #138 and #211 at 30 μM; ddTTP […]; 7 hours
HBV polymerase, sequence (P03156 whole entry): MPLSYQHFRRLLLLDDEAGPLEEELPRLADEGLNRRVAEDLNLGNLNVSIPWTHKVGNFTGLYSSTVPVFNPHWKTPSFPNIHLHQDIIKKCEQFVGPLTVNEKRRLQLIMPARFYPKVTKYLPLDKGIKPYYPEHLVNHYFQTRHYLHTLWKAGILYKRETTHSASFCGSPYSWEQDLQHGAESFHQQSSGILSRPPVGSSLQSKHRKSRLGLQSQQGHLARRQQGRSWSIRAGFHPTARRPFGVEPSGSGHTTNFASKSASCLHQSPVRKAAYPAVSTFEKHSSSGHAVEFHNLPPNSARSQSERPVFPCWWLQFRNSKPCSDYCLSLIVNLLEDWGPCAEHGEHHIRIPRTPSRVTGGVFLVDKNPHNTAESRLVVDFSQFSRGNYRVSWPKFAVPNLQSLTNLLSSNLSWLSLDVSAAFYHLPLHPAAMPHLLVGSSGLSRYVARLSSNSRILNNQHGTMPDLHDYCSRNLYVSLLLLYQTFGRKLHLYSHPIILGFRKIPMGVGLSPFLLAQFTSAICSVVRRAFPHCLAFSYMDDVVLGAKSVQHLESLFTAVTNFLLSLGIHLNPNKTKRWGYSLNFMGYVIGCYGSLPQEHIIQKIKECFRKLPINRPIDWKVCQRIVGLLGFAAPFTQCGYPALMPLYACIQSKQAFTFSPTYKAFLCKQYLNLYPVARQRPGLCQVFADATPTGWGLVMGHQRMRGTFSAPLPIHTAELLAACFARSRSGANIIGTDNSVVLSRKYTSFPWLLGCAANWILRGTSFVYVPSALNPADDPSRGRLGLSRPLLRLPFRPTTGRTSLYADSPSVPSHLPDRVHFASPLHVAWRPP

[10] = system: HIV replication; settings: read-out: HIV replication inhibition; ref Suchaud et al., 2014; cited from earlier work

Compound | HBV replication inhibition, qualitative screen [1] | Inhibition of HBV RNaseH, Oligonucleotide directed cleavage assay [3] | CC50 [4] | CC50 [5] | Inhibition of HBV RNaseH, Oligonucleotide directed cleavage assay [6] | CC50 [7] | Inhibition of HBV RNaseH, Molecular Beacon cleavage assay [8] | other results
NN1C(=O)Cc2ccccc2C1=O [Compound 204] | − (No inhibition detected at 20 μM) | − (No inhibition detected at 100 μM) | – | – | – | – | – | HBV replication inhibition / activity [1]: inactive; Inhibition of huRNaseH1 [2]: detectably inhibited
COc1ccc2c(c1)C(=O)N(O)C(=O)C2C(=O)NCc1ccc(F)cc1 (centres unmarked) [Compound 88] | – | – | 57 ± 6 µM | 26 ± 2 µM | − (No inhibition detected at 100 μM) | 40 ± 6 µM | − (No inhibition detected at 500 μM) | TI (therapeutic index, CC50(MTS)/EC50) [1]: 16; EC50 [1]: 2.5 ± 0.5 µM
O=C1CCC(=O)N1O [Compound 139] | − (No inhibition detected at 20 μM) | – | – | – | − (No inhibition detected at 100 μM) | – | – | HBV replication inhibition / activity [1]: inactive
CC(=Nc1ccccc1N)c1c(C)cc(=O)n(O)c1O [Compound 208] | – | + (Dose-dependent inhibition at ≤100 μM) | 12 ± 0.1 µM | 13 ± 1 µM | – | 15 ± 7 µM | + (Dose-dependent inhibition at ≤500 μM) | Inhibition of huRNaseH1 [2]: did not inhibit; Inhibition in the molecular beacon assay [8]: inhibited; Stability in mouse liver microsomes: stable; Inhibition of RNA cleavage by the HBV RNaseH ([3]; 100, 60 and 20 μM): inhibited RNA cleavage
O=c1[nH]c(=O)c2ccccc2[nH]1 [Compound 197, Benzoylene urea] | − (No inhibition detected at 20 μM) | − (No inhibition detected at 100 μM) | – | – | – | – | – | –
Cc1cc(COc2ccc(Oc3ccc(Cl)cc3)cc2)n(O)c(=O)c1 [Compound 211, Rilopirox, reference compound] | − (No inhibition detected at 20 μM) | − (No inhibition detected at 100 μM) | – | – | – | – | − (No inhibition detected at 500 μM) | HBV replication inhibition / activity [1]: inactive; Effect on 32P incorporation / HBV DNA elongation in EPR [9]: None of the HBV inhibitors nor the two negative control compounds (#138 and 211) significantly altered incorporation; Inhibition in the molecular beacon assay [8]: had no effect on the rate of substrate degradation
O=C(NCc1ccc(F)cc1)C1C(=O)N(O)C(=O)c2cc(Cl)ccc21 (centres unmarked) [Compound 87] | – | – | 52 ± 15 µM | 24 ± 1 µM | − (No inhibition detected at 100 μM) | 37 ± 17 µM | − (No inhibition detected at 500 μM) | TI (therapeutic index, CC50(MTS)/EC50) [1]: 8.2; EC50 [1]: 4.5 ± 3.7 µM
Cc1cn([C@H]2CC[C@@H](COP(=O)(O)OP(=O)(O)OP(=O)(O)O)O2)c(=O)[nH]c1=O [ddTTP] | – | – | – | – | – | – | – | Effect on 32P incorporation / HBV DNA elongation in EPR [9]: strongly inhibited
Nc1cccc(=O)[nH]1 [Compound 206] | − (No inhibition detected at 20 μM) | − (No inhibition detected at 100 μM) | – | – | – | – | – | Inhibition of huRNaseH1 [2]: detectably inhibited
O=C(Nc1ccc2c(c1)C(=O)N(O)C(=O)C2C(=O)NCc1ccc(F)cc1)c1ccccc1 (centres unmarked) [Compound 86] | – | – | > 100 µM | 52 ± 11 µM | − (No inhibition detected at 100 μM) | 99 ± 2 µM | − (No inhibition detected at 500 μM) | TI (therapeutic index, CC50(MTS)/EC50) [1]: 71; EC50 [1]: 1.4 ± 0.3 µM; EC50 [10]: > 21 µM
Cc1cc(CC(C)CC(C)(C)C)n(O)c(=O)c1.NCCO (centres unmarked) [Compound 191, Piroctone olamine, reference compound] | − (No inhibition detected at 20 μM) | − (No inhibition detected at 100 μM) | – | – | – | – | – | –
Oc1nc2ccccc2nc1O [Compound 198, 2,3-dihydroxy-quinoxaline] | − (No inhibition detected at 20 μM) | − (No inhibition detected at 100 μM) | – | – | – | – | – | –
Cc1cc(C2CCCCC2)n(O)c(=O)c1 [Compound 41, Ciclopirox, reference compound] | − (No inhibition detected at 20 μM) | – | – | – | − (No inhibition detected at 100 μM) | – | – | –
